The values that follow come from article PMC11977460 (European Heart Journal Open, 2025).

Broadly, the half-life is the time in which the quantity being followed falls by half.

The test system of data set [1] is myocardial fibrosis in T2D rat hearts. The data set can be described thus: Myocardial fibrosis histology and immunofluorescence. The conditions noted are these: first set, 2 pmol·kg−1·min−1 s.c., 6 weeks; for decrease in WGA staining (extracellular matrix): n = 5-6; for decrease in Masson's trichrome staining: n = 6. Format: in vivo.
Data set [2] relates to SMAD2/3, NFATc3, ERK1/2, JNK, PKG/VASP in T2D rat hearts. Format: in vivo. The conditions noted are these: for cardiac cGMP-dependent pathway PKG/VASP (VASP phosphorylation): western blot, T2D lowered VASP phosphorylation by ≈60%. The procedure, abridged: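 Ventricles came from diabetic rats after 6 weeks of peptide infusion (2 pmol·kg−1·min−1) or sacubitril in drinking water (18 mg·kg−1·day−1). Tissue was lysed in RIPA with protease and phosphatase inhibitors and protein assayed by Bradford. Western blots: 12% SDS-PAGE, PVDF, 5% BSA block, primaries overnight at 4°C, GAPDH reference, three blots per condition. Antibody arrays: 5 µg protein dot-blotted onto PVDF, then probed with GAPDH as internal control.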

The test system of data set [3] is cultured rat cardiac fibroblasts. The data set can be described thus: Western blots of SMAD2/3 and PKG/VASP in high-glucose-treated fibroblasts. Format: cell-based. The settings on record: high glucose 24 h with 100 pM peptide, western blot; for decrease in SMAD2 phosphorylation levels: n = 3; for activation of PKG/VASP pathway (VASP phosphorylation at serine 239): n = 5. The procedure, abridged: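 Day-5 cultures of rat ventricular fibroblasts were given high glucose for 24 h, with or without peptide at 100 pM. Cells were lysed in RIPA with protease and phosphatase inhibitors, and proteins were separated by 12% SDS-PAGE and blotted to PVDF. Membranes were blocked in 5% BSA and probed overnight at 4°C, with GAPDH as housekeeper. Blots came from three or five independent cultures.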

The test system is the same in data set [4]. The data set can be described thus: Sircol collagen secretion assay on cell supernatants. Format: cell-based. The conditions noted are these: 100 pM, 24 h, n = 6 independent cultures. In a few lines: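 Rat ventricular fibroblasts, isolated by collagenase digestion, were adhesion-selected and cultured 5 days in DMEM with 10% FBS. They were then exposed to peptide at 100 pM for 24 h. Culture supernatants were used directly in the Sircol dye-binding assay, with pellets rinsed and dissolved in alkali reagent; collagen was read against standards. Six independent cultures were run.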

For another data set, the system named is mongrel dogs. The settings on record: mongrel dogs following peptide administration; cited from earlier work.
The test system of data set [5] is high-fat/streptozotocin-induced Type 2 diabetic (T2D) rats. The data set can be described thus: Blood glucose and physiological parameters. The settings on record: for food intake / urine output / water intake / body weight: T2D animals, Supplementary Figures S1 and S2; for food intake / urine output / water intake: 24 h metabolic cages; for fasting plasma glucose at Week 6: first set, untreated T2D rose further to ≈500 mg·dL−1 at Week 6. Type of data set: in vivo, rat. The procedure, abridged: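 Male Wistar rats, 12 months old, 450 ± 25 g. Type 2 diabetes induced by a 60% kcal lard diet for 4 weeks, then three i.p. STZ doses of 40 mg·kg−1 (citrate, pH 4.5) on consecutive days; shams received citrate. Tail glucose was read by glucometer in conscious restrained rats after a 12-h fast. Treatment ran 6 weeks; rats were held singly in metabolic cages for 24 h before the end.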

For data set [6], the system named is ANP/cGMP concentrations in T2D rats. The data set can be described thus: Cardiac and plasma ANP/cGMP measurement by ELISA. Type of data set: in vivo, rat. The settings on record: for increase in cardiac cGMP levels vs. T2D: acetylated samples, T2D tended to decrease ≈50%, n = 4-6; for increase in ANP plasma concentration: non-significant for MANP, P = 0.0967. Background: An ELISA detects its analyte on a solid surface through an enzyme-linked reagent.

Data set [7] relates to cultured rat cardiac fibroblasts. The data set can be described thus: MTT proliferation assay. Type of data set: cell-based. The settings on record: 100 pM, 24 h, n = 6 independent cultures. In a few lines:
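Ventricular fibroblasts came from normal Wistar rats by collagenase type V digestion and differential centrifugation, then were selected by 2-h adhesion in DMEM with 10% heat-inactivated FBS. On day 5 of culture, cells were exposed to peptide at 100 pM for 24 h. MTT (0.5 mg·mL−1 in Tyrode) was added for 1 h at 37°C and formazan dissolved in DMSO for absorbance reading. Six independent cultures were run.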

Data set [8] has as its target insulin-degrading enzyme (IDE). The conditions noted are these: relative to ANP; cited from earlier work.
Another data set relates to neprilysin (NEP). The conditions noted are these: cited from earlier work.
For data set [9] the following is noted: regulated by clearance receptor (NPR-C) and peptidases; cited from earlier work.
Data set [10] has as its system cardiac collagen in T2D rat hearts. Format: in vivo. The conditions noted are these: first set; Sircol assay; 2 pmol·kg−1·min−1 s.c., 6 weeks; n = 5-6. The procedure, abridged:
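Ventricular tissue came from diabetic rats after 6 weeks of pump-delivered peptide at 2 pmol·kg−1·min−1. Tissue was homogenized in acid-pepsin and reacted with Sircol dye. Collagen-dye pellets were spun down, rinsed with acetic acid and dissolved in alkali reagent. Soluble collagen was read as absorbance at 550 nm against standards.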

The mark [11] stands for this setting: first set, ELISA on ventricular tissue, 2 pmol·kg−1·min−1 s.c., 6 weeks, n = 6.

Regarding M-atrial natriuretic peptide [MANP], in data set [1], the “decrease in WGA staining (extracellular matrix)” value is listed as “≈ 75%” and the “decrease in Masson's trichrome staining” value is on record as “≈ 80%”. Moreover, in data set [2] (first set, antibody array vs T2D controls, n = 4), the “cardiac NFATc3 activation (phosphorylated inactivated protein levels)” value is on record as “significantly reduced NFATc3 activation”. In addition, in data set [2] (first set, antibody array, T2D hearts, n = 4), the “cardiac ERK1/2 activation (pERK/ERK)” value is recorded as “markedly attenuated”. Further, the “lower SMAD3 phosphorylation levels compared with T2D animals” value in [2] (first set, cardiac tissue western blot, 2 pmol·kg−1·min−1 s.c., 6 weeks, n = 3) is “≈ 55%”. The “cardiac cGMP-dependent pathway PKG/VASP (VASP phosphorylation)” value in [2] (first set, n = 3) is “restored this pathway”. In data set [3], the “decrease in SMAD2 phosphorylation levels” value is reported as “≈ 55%” and the “activation of PKG/VASP pathway (VASP phosphorylation at serine 239)” value is “≈ 2.3 fold”. Moreover, in [4], the “decrease in collagen secretion” value is reported as “≈ 30%”. Also, in the data set with mongrel dogs, the “increase in plasma ANP” value is recorded as around 1.5 fold and the “increase in plasma cGMP” value is around 1.5 fold. Also, in data set [5], the food intake result is “reduced”, the urine output result was “reduced”, the water intake result was “reduced” and the body weight result is given as “without affecting the body weight”. The “fasting plasma glucose at Week 6” value in [5] (T2D rats) is “remained unchanged”. In addition, the “increase in cardiac ANP levels vs. T2D” value in [6] (setting [11]) was “≈ 2 fold”. Also, the “increase in cardiac cGMP levels vs. T2D” value in [6] (first set, ELISA) is “≈ 5 fold”. In data set [6] (first set, ELISA, n = 6), the “increase in ANP plasma concentration” value is “≈ 20%”. Also, in data set [7], the “decrease in fibroblast proliferation” value was “≈ 20%”. In addition, in data set [8], the “IC50 with insulin-degrading enzyme (IDE), higher than ANP” value was 30 fold. In addition, the “resistance to NEP degradation” value in the data set with neprilysin (NEP) is “resistant to NEP degradation”.
As for brain natriuretic peptide [BNP], the half-life in [9] was 20 min.
Take atrial natriuretic peptide [ANP]: in data set [10], the “increase in cardiac soluble collagen” value is given as “≈ 25%”. For the same molecule, in data set [1], the “decrease in WGA staining (extracellular matrix)” value is recorded as “≈ 50%” and the “decrease in Masson's trichrome staining” value is reported as “≈ 50%”. In addition, in [2] (first set, n = 3), the “cardiac cGMP-dependent pathway PKG/VASP (VASP phosphorylation)” value is listed as “restored this pathway”. Also, in [3], the “decrease in SMAD2 phosphorylation levels” value is “≈ 55%” and the “activation of PKG/VASP pathway (VASP phosphorylation at serine 239)” value is on record as “≈ 2.3 fold”. Further, in data set [4], the “decrease in collagen secretion” value was “≈ 30%”. Further, in data set [9], the half-life is reported as 3 min. Further, in the data set with mongrel dogs, the “increase in plasma ANP” value is around 1.5 fold and the “increase in plasma cGMP” value is on record as around 1.5 fold. In addition, in data set [5], the food intake entry is “reduced”, the urine output result was “reduced”, the water intake result is “reduced” and the body weight entry is “without affecting the body weight”. In addition, the “fasting plasma glucose at Week 6” value in data set [5] (T2D rats) is “remained unchanged”. Besides, the “increase in cardiac ANP levels vs. T2D” value in data set [6] (setting [11]) was “no noticeable effect”. For the same molecule, the “increase in cardiac cGMP levels vs. T2D” value in data set [6] (first set, ELISA) is on record as “attenuated”. Further, the “increase in ANP plasma concentration” value in data set [6] (first set, ELISA, n = 6) is on record as “no noticeable effect”. Further, in data set [6] (second set, ELISA, n = 5-7), the “increase in cardiac ANP levels vs. T2D” value is reported as “no noticeable effect” and the “plasma ANP levels” value is “no noticeable effect”. In addition, the “decrease in fibroblast proliferation” value in [7] is “≈ 20%”.
On to `CCOC(=O)[C@H](C)C[C@@H](Cc1ccc(-c2ccccc2)cc1)NC(=O)CCC(=O)O` [SACU, Sacubitril sodium], for which, in data set [2] (second set, antibody array, n = 4), the “level of ERK1/2 phosphorylation relative to GAPDH” value was “decreased”. Also, in data set [5], the food intake entry was “reduced”, the urine output entry is listed as “reduced”, the water intake result is “reduced” and the body weight entry is “without affecting the body weight”. The “metabolic profile (blood glucose)” value in data set [5] (second set, T2D rats, SACU 18 mg·kg−1·day−1 in drinking water) is “same metabolic profiles as their counterparts”. Besides, in [6] (second set, ELISA, n = 5-7), the “increase in cardiac ANP levels vs. T2D” value is listed as “≈ 50%”.
